Reference: ChEMBL document CHEMBL1124934, “Synthesis and structure-activity relationships of dynorphin A-(1-8) amide analogues” (J Med Chem, 1990)
pIC50, pKi: −log10 of the molar value. Square brackets hold non-standard residues; d marks the D form. Peptide text beside a SMILES is read from it. Phe(4-NO2) = N[C@@H](Cc1ccc([N+](=O)[O-])cc1)C(=O)O; NMeY = CN[C@@H](Cc1ccc(O)cc1)C(=O)O; NMeF = CN[C@@H](Cc1ccccc1)C(=O)O; Sar = CNCC(=O)O

Experiments:
[1] = molecular target: Delta-type opioid receptor (Mus musculus, UniProt P32300); experiment: Evaluated for inhibitory activity against Opioid receptor delta 1 of mouse vas deferens (MVD).; type: tissue-based
Mu-type opioid receptor [2] = molecular target: T1, Mu-type opioid receptor (Cavia porcellus, UniProt P97266); experiment: Evaluated for inhibitory activity against Opioid receptor mu 1 of guinea pig ileum (GPI); type: tissue-based
Mus musculus [3] = experiment: Evaluated for analgesic effect using mouse tail-pinch test after intravenous administration; type: functional
Procedure, shortened: (§1)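 Mice, intravenous dosing, tail-pinch analgesia test. Four doses per compound, each dose tested on at least eight animals, giving ED50 in mg/kg.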

Mu-type opioid receptor [4] = molecular target: T1, Mu-type opioid receptor; experiment: Binding affinities against Opioid receptor mu 1 of guinea pig brain membrane using [3H]DAGO as the radioligand using competition binding assays.
Procedure, shortened: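 μ-site competition binding on crude P2 membranes from male Hartley guinea pig brain (1 g original wet weight/20 mL, 50 mM Tris-HCl pH 7.6) with 5 nM [3H]DAGO and varied competitor, 60 min at 25 °C. GF/B filtration (1% polyethylenimine presoaked), six ice-cold buffer rinses, scintillation counting. Nonspecific binding with 10 μM levallorphan. Mean of five or six determinations ± SEM.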

Mus musculus [5] = experiment: Evaluated for analgesic effect using mouse tail-pinch test after intravenous administration; 0.35-1.71; type: functional; procedure, shortened: as §1
Mus musculus [6] = experiment: Evaluated for analgesic effect using mouse tail-pinch test after intravenous administration; 2.21-9.32; type: functional; procedure, shortened: as §1
Mus musculus [7] = experiment: Evaluated for analgesic effect using mouse tail-pinch test after intravenous administration; 0.11-0.52; type: functional; procedure, shortened: as §1
Mus musculus [8] = experiment: Evaluated for analgesic effect using mouse tail-pinch test after intravenous administration; 9.61-14.34; type: functional; procedure, shortened: as §1
Mus musculus [9] = experiment: Evaluated for analgesic effect using mouse tail-pinch test after intravenous administration; 0.64-2.34; type: functional; procedure, shortened: as §1

T1 sequence (P97266 whole entry): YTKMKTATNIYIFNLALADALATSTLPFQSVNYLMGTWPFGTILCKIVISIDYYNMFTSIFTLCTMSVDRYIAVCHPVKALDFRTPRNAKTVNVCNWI
Delta-type opioid receptor, sequence (P32300 whole entry): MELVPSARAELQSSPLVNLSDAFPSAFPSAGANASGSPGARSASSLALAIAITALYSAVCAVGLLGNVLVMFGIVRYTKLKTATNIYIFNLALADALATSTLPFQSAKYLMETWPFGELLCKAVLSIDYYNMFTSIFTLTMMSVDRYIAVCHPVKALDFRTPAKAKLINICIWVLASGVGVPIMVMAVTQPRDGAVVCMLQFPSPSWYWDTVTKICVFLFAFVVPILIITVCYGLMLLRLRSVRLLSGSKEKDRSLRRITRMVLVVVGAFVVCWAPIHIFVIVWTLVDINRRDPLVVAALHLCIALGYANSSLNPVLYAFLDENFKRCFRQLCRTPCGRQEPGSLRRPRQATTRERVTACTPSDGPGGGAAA

In the case of `CCCCCCNC(=O)[C@@H](CC(C)C)NC(=O)[C@H](CCCNC(=N)N)NC(=O)[C@H](CCCNC(=N)N)NC(=O)[C@H](CC(C)C)NC(=O)[C@H](Cc1ccccc1)NC(=O)CNC(=O)CNC(=O)[C@H](Cc1ccc(O)cc1)NC`, the pIC50 [1] was 7.65 and the pIC50 (Mu-type opioid receptor [2]) was 8.18.
`CCCCCCNC(=O)[C@H](CC(C)C)NC(=O)[C@H](CCCN=C(N)N)NC(=O)[C@H](CCCN=C(N)N)NC(=O)[C@H](CC(C)C)NC(=O)[C@@H](Cc1ccccc1)NC(=O)CNC(=O)CNC(=O)[C@H](Cc1ccc(O)cc1)NC` gave an ED50 (Mus musculus [3]) of over 7 mg/kg.
With `CCNC(=O)[C@@H](CC(C)C)NC(=O)[C@H](CCCN=C(N)N)N(C)C(=O)[C@H](CCCN=C(N)N)NC(=O)[C@H](CC(C)C)NC(=O)[C@H](Cc1ccc([N+](=O)[O-])cc1)NC(=O)CNC(=O)CNC(=O)[C@H](Cc1ccc(O)cc1)NC` [listing 1 of 2 here] the pIC50 [1] was 8.43, the pKi (Mu-type opioid receptor [4]) was 8.76 and the pIC50 (Mu-type opioid receptor [2]) was 9.30.
`CCNC(=O)[C@@H](CC(C)C)NC(=O)[C@H](CCCN=C(N)N)N(C)C(=O)[C@H](CCCN=C(N)N)NC(=O)[C@H](CC(C)C)NC(=O)[C@H](Cc1ccc([N+](=O)[O-])cc1)NC(=O)CNC(=O)CNC(=O)[C@H](Cc1ccc(O)cc1)NC` [listing 2 of 2 here] showed an ED50 (Mus musculus [5]) of 0.77 mg/kg.
In the case of `CN[C@@H](Cc1ccc(O)cc1)C(=O)NCC(=O)NCC(=O)N[C@@H](Cc1ccccc1)C(=O)N[C@@H](CC(C)C)C(=O)N(C)[C@@H](CCCN=C(N)N)C(=O)N[C@@H](CCCN=C(N)N)C(=O)N[C@H](CC(C)C)C(N)=O` [listing 1 of 2 here], the pIC50 [1] was 6.94 and the pIC50 (Mu-type opioid receptor [2]) was 7.69.
With `CN[C@@H](Cc1ccc(O)cc1)C(=O)NCC(=O)NCC(=O)N[C@@H](Cc1ccccc1)C(=O)N[C@@H](CC(C)C)C(=O)N(C)[C@@H](CCCN=C(N)N)C(=O)N[C@@H](CCCN=C(N)N)C(=O)N[C@H](CC(C)C)C(N)=O` [listing 2 of 2 here] the ED50 (Mus musculus [6]) was 4.54 mg/kg.
Work on `CC[C@H](C)[C@H](NC(=O)[C@H](CCCNC(=N)N)NC(=O)[C@H](CCCNC(=N)N)NC(=O)[C@H](CC(C)C)NC(=O)[C@H](Cc1ccccc1)NC(=O)CNC(=O)CNC(=O)[C@@H](N)Cc1ccc(O)cc1)C(N)=O` yielded a pIC50 [1] of 8.52, a pKi (Mu-type opioid receptor [4]) of 8.15 and a pIC50 (Mu-type opioid receptor [2]) of 9.70.
For `CCNC(=O)[C@@H](CC(C)C)NC(=O)[C@H](CCCN=C(N)N)N(C)C(=O)[C@H](CCCN=C(N)N)NC(=O)[C@@H]1CSSC[C@@H](NC(=O)[C@@H](N)Cc2ccc(O)cc2)C(=O)NCC(=O)N[C@@H](Cc2ccccc2)C(=O)N1` [listing 1 of 2 here], the pIC50 [1] was 9.89, the pKi (Mu-type opioid receptor [4]) was 9.07 and the pIC50 (Mu-type opioid receptor [2]) was 11.15.
Compound `CCNC(=O)[C@@H](CC(C)C)NC(=O)[C@H](CCCN=C(N)N)N(C)C(=O)[C@H](CCCN=C(N)N)NC(=O)[C@@H]1CSSC[C@@H](NC(=O)[C@@H](N)Cc2ccc(O)cc2)C(=O)NCC(=O)N[C@@H](Cc2ccccc2)C(=O)N1` [listing 2 of 2 here] has an ED50 (Mus musculus [7]) of 0.22 mg/kg.
`CC(C)C[C@H](NC(=O)[C@H](CCCN=C(N)N)NC(=O)[C@H](CCCN=C(N)N)NC(=O)[C@H](CC(C)C)NC(=O)[C@H](Cc1ccccc1)NC(=O)CNC(=O)[C@H](C)NC(=O)[C@@H](N)Cc1ccc(O)cc1)C(N)=O` (H-YAGFLRRL-NH2) showed a pIC50 [1] of 8.04, a pIC50 (Mu-type opioid receptor [2]) of 8.16 and an ED50 (Mus musculus [8]) of 11.7 mg/kg.
With `CC(C)C[C@H](NC(=O)[C@H](CCCN=C(N)N)NC(=O)[C@H](CCCN=C(N)N)NC(=O)[C@H](CC(C)C)NC(=O)[C@H](Cc1ccccc1)NC(=O)CNC(=O)CN(C)C(=O)[C@@H](N)Cc1ccc(O)cc1)C(N)=O` (H-Y[Sar]GFLRRL-NH2) the ED50 (Mus musculus [3]) was over 10 mg/kg.
`CC(C)C[C@H](NC(=O)[C@H](CCCNC(=N)N)NC(=O)[C@H](CCCNC(=N)N)NC(=O)[C@H](CC(C)C)NC(=O)[C@H](Cc1ccccc1)NC(=O)CNC(=O)CN(C)C(=O)[C@@H](N)Cc1ccc(O)cc1)C(N)=O` (H-Y[Sar]GFLRRL-NH2) gave a pIC50 [1] of 5.75 and a pIC50 (Mu-type opioid receptor [2]) of 6.05.
`CN[C@@H](Cc1ccc(O)cc1)C(=O)N[C@@H](C)C(=O)NCC(=O)N[C@@H](Cc1ccccc1)C(=O)N[C@@H](CC(C)C)C(=O)N[C@@H](CCCN=C(N)N)C(=O)N[C@@H](CCCN=C(N)N)C(=O)N[C@@H](CC(C)C)C(N)=O` (H-[NMeY]AGFLRRL-NH2) gave an ED50 (Mus musculus [3]) of over 5 mg/kg.
For `CN[C@@H](Cc1ccc(O)cc1)C(=O)N[C@@H](C)C(=O)NCC(=O)N[C@@H](Cc1ccccc1)C(=O)N[C@@H](CC(C)C)C(=O)N[C@@H](CCCNC(=N)N)C(=O)N[C@@H](CCCNC(=N)N)C(=O)N[C@@H](CC(C)C)C(N)=O` (H-[NMeY]AGFLRRL-NH2), the pIC50 [1] was 7.59, the pKi (Mu-type opioid receptor [4]) was 8.90 and the pIC50 (Mu-type opioid receptor [2]) was 7.86.
Work on `CN[C@@H](Cc1ccc(O)cc1)C(=O)NCC(=O)NCC(=O)N(C)[C@@H](Cc1ccccc1)C(=O)N[C@@H](CC(C)C)C(=O)N[C@@H](CCCNC(=N)N)C(=O)N[C@@H](CCCNC(=N)N)C(=O)N[C@@H](CC(C)C)C(N)=O` (H-[NMeY]GG[NMeF]LRRL-NH2) yielded a pIC50 [1] of 6.92 and a pIC50 (Mu-type opioid receptor [2]) of 7.57.
For `CN[C@@H](Cc1ccc(O)cc1)C(=O)NCC(=O)NCC(=O)N[C@@H](Cc1ccc([N+](=O)[O-])cc1)C(=O)N[C@@H](CC(C)C)C(=O)N[C@@H](CCCN=C(N)N)C(=O)N[C@@H](CCCN=C(N)N)C(=O)N[C@@H](CC(C)C)C(N)=O` (H-[NMeY]GG[Phe(4-NO2)]LRRL-NH2), the ED50 (Mus musculus [9]) was 1.23 mg/kg, the pIC50 [1] was 8.42 and the pKi (Mu-type opioid receptor [4]) was 9.00. The pIC50 (Mu-type opioid receptor [2]) was 8.89.
